Source: ChEMBL document CHEMBL1155883, “5-Alkyl-6-benzyl-2-(2-oxo-2-phenylethylsulfanyl)pyrimidin-4(3H)-ones, a series of anti-HIV-1 agents of the dihydro-alkoxy-benzyl-oxopyrimidine family with peculiar structure-activity relationship profile” (J Med Chem, 2008)

Assays:
[1] = test system: Human immunodeficiency virus 1; assay: Resistance index, ratio of EC50 for drug-resistant HIV1 isolate with reverse transcriptase Y188L mutation to EC50 for wild type HIV1 NL4-3; assay type: functional
In short: (§1)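 Fold resistance is the EC50 against the K103N, Y181C or Y188L mutant strain divided by the EC50 against wt NL4-3. Each EC50 is from MT-4 cells infected in the presence of different drug concentrations, with viability read by MTT at day 5 postinfection.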

[2] = test system: Human immunodeficiency virus 1; assay: Resistance index, ratio of ID50 for reverse transcriptase L100I mutant to IC50 for wild-type HIV1 reverse transcriptase
In short: (§2)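 Recombinant wt and K103N, L100I or Y181I HIV-1 RT (>95% pure), 2-4 nM. RNA-dependent DNA polymerase assay on 0.5 µg poly(rA)/oligo(dT) 10:1 (0.3 µM 3'-OH ends) with 10 µM [3H]-dTTP and 8% final DMSO. Aliquots taken every 2 min. Inhibitor range 0.2-5× ID50, fitted to a noncompetitive model. Fold resistance is mutant ID50 divided by wt ID50.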

[3] = test system: Human immunodeficiency virus 1; assay: Resistance index, ratio of ID50 for reverse transcriptase K103N mutant to IC50 for wild-type HIV1 sreverse transcriptase; in short: as §2
[4] = test system: Human immunodeficiency virus 1; assay: Antiviral activity against HIV1 isolates with reverse transcriptase Y188L mutation in human MT4 cells assessed as inhibition of virus-induced cytopathogenicity by MTT assay; assay type: functional, organism-based; conditions: Human immunodeficiency virus 1, MT4
In short: (§3)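 MT-4 lymphoid cells infected with HIV-1 carrying RT K103N, Y181C or Y188L, in the presence of different drug concentrations. Viable cells counted at day 5 postinfection by MTT colorimetric assay. EC50 is the concentration that inhibits 50% of the HIV-induced cytopathic effect.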

[5] = test system: Human immunodeficiency virus 1; assay: Antiviral activity against HIV1 isolates with reverse transcriptase K103N mutation in human MT4 cells assessed as inhibition of virus-induced cytopathogenicity by MTT assay; assay type: functional, organism-based; conditions: Human immunodeficiency virus 1, MT4; in short: as §3
[6] = test system: Human immunodeficiency virus 1; assay: Resistance index, ratio of ID50 for reverse transcriptase Y181I mutant to IC50 for wild-type HIV1 reverse transcriptase; in short: as §2
[7] = test system: Human immunodeficiency virus type 1 reverse transcriptase (Human immunodeficiency virus 1), Q72547 [L100I]
[8] = test system: Human immunodeficiency virus type 1 reverse transcriptase (Human immunodeficiency virus 1), Q72547 [Y181I]
[9] = Cytotoxicity against human MT4 cells by MTT assay; assay type: cell-based
In short: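 Mock-infected MT-4 cells were exposed to a range of compound concentrations. Viability was read by MTT at day 5. CC50 is the concentration that kills 50% of uninfected cells. The top concentration was limited by compound precipitation in culture medium. Means ± SD from at least two or three experiments.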

[10] = Selectivity index, ratio of CC50 for human MT4 cells to EC50 for HIV1 NL4-3; assay type: toxicity, cell-based; conditions: read-out: Ratio CC50/EC50
In short: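 Computed as CC50/EC50. CC50 comes from MTT viability of mock-infected MT-4 cells and EC50 from MTT protection of NL4-3-infected MT-4 cells, both read at day 5.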

[11] = test system: Human immunodeficiency virus 1; assay: Antiviral activity against HIV1 isolates with reverse transcriptase Y181C mutation in human MT4 cells assessed as inhibition of virus-induced cytopathogenicity by MTT assay; assay type: functional, organism-based; conditions: Human immunodeficiency virus 1, MT4; in short: as §3
[12] = test system: Human immunodeficiency virus type 1 reverse transcriptase (Human immunodeficiency virus 1), Q72547 [K103N]
[13] = biological target: Human immunodeficiency virus type 1 reverse transcriptase (Human immunodeficiency virus 1) (UniProt Q72547)
[14] = test system: Human immunodeficiency virus 1; assay: Antiviral activity against HIV1 NL4-3 in human MT4 cells assessed as inhibition of virus-induced cytopathogenicity by MTT assay; assay type: functional, organism-based; conditions: Human immunodeficiency virus 1, NL4-3, MT4
In short: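 MT-4 lymphoid cells infected with wild-type HIV-1 NL4-3 in the presence of a range of compound concentrations. Viable cells were counted by MTT colorimetric read-out at day 5 post-infection. EC50 is the concentration giving 50% protection from virus-induced cytopathic effect. Means ± SD from at least two or three experiments.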

[15] = test system: Human immunodeficiency virus 1; assay: Resistance index, ratio of EC50 for drug-resistant HIV1 isolate with reverse transcriptase K103N mutation to EC50 for wild type HIV1 NL4-3; assay type: functional; in short: as §1
[16] = test system: Human immunodeficiency virus 1; assay: Resistance index, ratio of EC50 for drug-resistant HIV1 isolate with reverse transcriptase Y181C mutation to EC50 for wild type HIV1 NL4-3; assay type: functional; in short: as §1

In the case of `Cc1c(Cc2c(Cl)cccc2Cl)nc(SCC(=O)c2ccccc2)[nH]c1=O`, the “Ratio EC50” value [1] is reported as 232, the Ratio [2] is reported as 34 and the Ratio [3] is reported as 53. For the same compound, the EC50 [4] was 8.82 µM, the EC50 [5] was 3.79 µM and the Ratio [6] was 6. The ID50 [7] was 7.8 µM, the ID50 [8] was 1.38 µM and the CC50 [9] was greater than 60 µM. The selectivity ratio [10] was greater than 1580, the EC50 [11] was 0.48 µM and the ID50 [12] was 12 µM. The ID50 [13] was 0.23 µM, the EC50 [14] was 0.038 µM and the “Ratio EC50” value [15] was 100. For the same compound, the “Ratio EC50” value [16] was 13.

For `COc1ccc(C(=O)CSc2nc(Cc3c(F)cccc3F)c(C(C)C)c(=O)[nH]2)cc1`, the “Ratio EC50” value [1] was 7350, the Ratio [3] was 1440 and the EC50 [4] was 14.7 µM. It also gave an EC50 [5] of 17.5 µM, an ID50 [7] greater than 40 µM and an ID50 [8] greater than 40 µM. The CC50 [9] was 33 µM, the selectivity ratio [10] was 16500 and the EC50 [11] was 0.067 µM. It also gave an ID50 [12] of 37.3 µM, an ID50 [13] of 0.026 µM and an EC50 [14] of 0.002 µM. For the same compound, the “Ratio EC50” value [15] was 8750 and the “Ratio EC50” value [16] was 33.

For `CCc1c(Cc2c(Cl)cccc2Cl)nc(SCC(=O)c2ccccc2)[nH]c1=O`, the “Ratio EC50” value [1] was 714, the Ratio [2] was 50 and the Ratio [3] was 26. It also gave an EC50 [4] of 5 µM, an EC50 [5] of 1.2 µM and a Ratio [6] of 5. The ID50 [7] was 3.54 µM, the ID50 [8] was 0.33 µM and the CC50 [9] was greater than 52 µM. For the same compound, the selectivity ratio [10] was greater than 7430, the EC50 [11] was 0.046 µM and the ID50 [12] was 1.88 µM. For the same compound, the ID50 [13] was 0.071 µM, the EC50 [14] was 0.007 µM and the “Ratio EC50” value [15] was 171. The “Ratio EC50” value [16] was 7.

For `CC(C)c1c(Cc2c(Cl)cccc2Cl)nc(SCC(=O)c2ccccc2)[nH]c1=O`, the “Ratio EC50” value [1] was 1375, the Ratio [2] was 326 and the Ratio [3] was 894. The EC50 [4] was 5.5 µM, the EC50 [5] was 5.1 µM and the Ratio [6] was 542. The ID50 [7] was 10.1 µM, the ID50 [8] was 16.8 µM and the CC50 [9] was greater than 56 µM. It also gave a selectivity ratio [10] greater than 14000, an EC50 [11] of 0.11 µM and an ID50 [12] of 27.7 µM. The ID50 [13] was 0.031 µM, the EC50 [14] was 0.004 µM and the “Ratio EC50” value [15] was 1275. The “Ratio EC50” value [16] was 27.

In the case of `COc1ccc(CCSc2nc(Cc3c(Cl)cccc3Cl)c(C)c(=O)[nH]2)cc1`, the “Ratio EC50” value [1] is reported as 49286, the Ratio [3] is reported as 123 and the Ratio [6] is reported as 58. For the same compound, the CC50 [9] was greater than 57 µM, the selectivity ratio [10] was greater than 407000 and the EC50 [14] was less than 0.00014 µM. The “Ratio EC50” value [15] was 6214.

With `CC(C)c1c(Cc2c(F)cccc2Cl)nc(SCC(=O)c2ccccc2)[nH]c1=O` the “Ratio EC50” value [1] was 1540, the Ratio [2] was 1300 and the Ratio [3] was 4500. For the same compound, the EC50 [4] was 7.7 µM, the EC50 [5] was 3.29 µM and the ID50 [7] was 1.3 µM. The ID50 [8] was greater than 40 µM, the CC50 [9] was greater than 12 µM and the selectivity ratio [10] was greater than 2400. It also gave an EC50 [11] of 0.21 µM, an ID50 [12] of 4.5 µM and an ID50 [13] of 0.001 µM. The EC50 [14] was 0.005 µM, the “Ratio EC50” value [15] was 658 and the “Ratio EC50” value [16] was 42.

For `CCc1c(Cc2c(F)cccc2Cl)nc(SCC(=O)c2ccccc2)[nH]c1=O`, the “Ratio EC50” value [1] was 782, the Ratio [2] was 1210 and the EC50 [4] was 9.38 µM. It also gave an EC50 [5] of 1.2 µM, an ID50 [7] of 9.7 µM and an ID50 [8] greater than 40 µM. For the same compound, the CC50 [9] was greater than 12 µM, the selectivity ratio [10] was greater than 1000 and the EC50 [11] was 0.39 µM. The ID50 [12] was greater than 40 µM, the ID50 [13] was 0.008 µM and the EC50 [14] was 0.012 µM. The “Ratio EC50” value [15] was 100 and the “Ratio EC50” value [16] was 32.

In the case of `CCc1c(Cc2c(Cl)cccc2Cl)nc(SCC(=O)c2ccc(F)cc2)[nH]c1=O`, the “Ratio EC50” value [1] is reported as 5186, the Ratio [2] is reported as 43 and the Ratio [3] is reported as 43. The EC50 [4] was 36.3 µM, the EC50 [5] was 4.7 µM and the Ratio [6] was 6. For the same compound, the ID50 [7] was 1.82 µM, the ID50 [8] was 0.24 µM and the CC50 [9] was greater than 55 µM. It also gave a selectivity ratio [10] greater than 7860, an EC50 [11] of 0.49 µM and an ID50 [12] of 1.79 µM. For the same compound, the ID50 [13] was 0.042 µM, the EC50 [14] was 0.007 µM and the “Ratio EC50” value [15] was 671. For the same compound, the “Ratio EC50” value [16] was 70.
